Test results reported in ChEMBL document CHEMBL1132951, “Resistance-modifying agents. 9. Synthesis and biological properties of benzimidazole inhibitors of the DNA repair enzyme poly(ADP-ribose) polymerase” (J Med Chem, 2000).

Assays:
[1] = molecular target: T1, Poly [ADP-ribose] polymerase 1 (Homo sapiens, UniProt P09874)
[2] = tested on: A2780; assay: Potentiation of growth inhibition of A2780 cells along with 10 uM NU1085 in experiment 2; type: functional, cell-based; details: Homo sapiens
Outline: (§1)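 A2780 cells were grown in HEPES-RPMI 1640 + 10% FCS and seeded at 2.0–2.5 × 10^3 per well. After overnight attachment (16–24 h) they were exposed for 72 h to graded temozolomide or topotecan ± 10 μM PARP inhibitor (1% DMSO). Sulforhodamine B read at 570 nm, 5 replicate wells, % of matched control. IC50 by nonlinear regression; potentiation is IC50 alone over IC50 with inhibitor.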

[3] = tested on: A2780; assay: Potentiation of growth inhibition of A2780 by compound alone in experiment 1; type: functional, cell-based; details: Homo sapiens
Outline: as §1

[4] = tested on: A2780; assay: Potentiation factor at 50% growth inhibition (IC50 of compound to that of compound along with PARP inhibitor) in experiment 1; type: functional, Homo sapiens
Outline: as §1

[5] = tested on: A2780; assay: Potentiation of growth inhibition of A2780 cells along with 10 uM NU1085 in experiment 1; type: functional, cell-based; details: Homo sapiens
Outline: as §1

[6] = tested on: A2780; assay: Potentiation factor at 50% growth inhibition (IC50 of compound to that of compound along with PARP inhibitor) in experiment 2; type: functional, Homo sapiens
Outline: as §1

[7] = tested on: A2780; assay: Potentiation of growth inhibition of A2780 cells by compound alone in experiment 2; type: functional, cell-based; details: Homo sapiens
Outline: as §1

[8] = molecular target: T1, Poly [ADP-ribose] polymerase 1; assay: In vitro inhibition against human full length PARP protein; IA means inactive
Outline: (§2)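 Baculovirus-expressed, purified human full-length PARP (20 nM) with DNase I-activated calf thymus DNA (10 μg/mL) and NAD+ (500 μM, with [32P]NAD+). Run in 50 mM Tris pH 8.0, 10 mM MgCl2, 1 mM TCEP, 2% DMSO, 25 °C, 5 min (linear to 8 min). Stopped with ice-cold TCA and filtered. Acid-insoluble [32P]ADP-ribose read by phosphorimager. Ki from competitive-inhibition fit; tight-binding equation where needed.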

[9] = molecular target: T1, Poly [ADP-ribose] polymerase 1; assay: In vitro inhibition against human full length PARP protein
Outline: as §2

[10] = tested on: A2780; assay: Potentiation of growth inhibition of A2780 cells by compound alone in experiment 1; type: functional, cell-based; details: Homo sapiens
Outline: as §1

T1 sequence (P09874 whole entry): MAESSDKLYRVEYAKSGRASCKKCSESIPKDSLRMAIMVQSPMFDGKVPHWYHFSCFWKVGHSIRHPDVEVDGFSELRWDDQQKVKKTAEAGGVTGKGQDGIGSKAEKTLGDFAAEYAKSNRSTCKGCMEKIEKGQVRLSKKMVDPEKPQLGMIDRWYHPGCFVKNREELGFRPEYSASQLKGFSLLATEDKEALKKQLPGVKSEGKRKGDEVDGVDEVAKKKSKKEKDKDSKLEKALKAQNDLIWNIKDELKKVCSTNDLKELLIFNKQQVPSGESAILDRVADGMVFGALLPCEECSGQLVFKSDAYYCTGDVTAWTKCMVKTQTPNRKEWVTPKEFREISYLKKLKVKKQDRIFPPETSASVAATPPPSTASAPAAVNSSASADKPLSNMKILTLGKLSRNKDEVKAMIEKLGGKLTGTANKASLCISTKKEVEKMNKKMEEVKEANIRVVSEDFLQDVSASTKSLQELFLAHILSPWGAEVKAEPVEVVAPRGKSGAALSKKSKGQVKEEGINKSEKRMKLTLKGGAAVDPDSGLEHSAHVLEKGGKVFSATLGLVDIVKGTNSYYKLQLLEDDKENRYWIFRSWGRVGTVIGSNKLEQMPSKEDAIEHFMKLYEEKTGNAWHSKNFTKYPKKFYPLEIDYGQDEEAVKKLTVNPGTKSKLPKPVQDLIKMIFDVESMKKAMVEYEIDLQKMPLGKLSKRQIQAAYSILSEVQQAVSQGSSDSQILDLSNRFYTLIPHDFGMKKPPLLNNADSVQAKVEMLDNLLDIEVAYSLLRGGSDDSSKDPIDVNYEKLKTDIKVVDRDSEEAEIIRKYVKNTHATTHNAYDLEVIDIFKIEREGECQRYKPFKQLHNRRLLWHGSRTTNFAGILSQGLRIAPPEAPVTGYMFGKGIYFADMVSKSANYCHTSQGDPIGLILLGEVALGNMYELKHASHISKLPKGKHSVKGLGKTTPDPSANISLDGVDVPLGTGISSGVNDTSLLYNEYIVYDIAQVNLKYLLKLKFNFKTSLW

## N#Cc1ccc(-c2nc3c(C(N)=O)cccc3[nH]2)cc1
[1]
  Ki: 4 nM

## COc1ccc(-c2nc3c(C(N)=O)cccc3n2C(=O)OCc2ccccc2)cc1
[1]
  Ki: 530 nM

## COc1cc(-c2nc3c(C(N)=O)cccc3[nH]2)ccc1O
[1]
  Ki: 13 nM

## O=C(O)c1cccc2[nH]c(-c3ccc(O)cc3)nc12
[1]
  Ki: 10000 nM

## Cn1nnc2c(C(N)=O)ncn2c1=O [TEMOZOLOMIDE]
[2]
  IC50: 183000 nM
[3]
  IC50: 525000 nM
[4]
  PF50: 2.8
[5]
  IC50: 188000 nM
[6]
  PF50: 2
[7]
  IC50: 368000 nM

## NC(=O)c1cccc2[nH]c(-c3cccc(Cl)c3)nc12
[1]
  Ki: 8.4 nM

## COc1ccc(-c2nc3c(C(N)=O)cccc3n2C)cc1
[1]
  Ki: 32 nM

## CNC(=O)c1cccc2[nH]c(-c3ccc(O)cc3)nc12
[8]
  Ki: Not Active

## NC(=O)c1cccc2[nH]c(C(F)(F)F)nc12
[1]
  Ki: 350 nM

## NC(=O)c1cccc2[nH]c(-c3ccc([N+](=O)[O-])cc3)nc12
[9]
  Ki: 8 nM

## C=CCOc1cc(-c2nc3c(C(N)=O)cccc3[nH]2)ccc1OC
[1]
  Ki: 9.4 nM

## CCOC(=O)c1ccc(-c2nc3c(C(N)=O)cccc3[nH]2)cc1
[1]
  Ki: 8.1 nM

## COc1ccc(-c2nc3c(C(N)=O)cccc3[nH]2)cc1O
[1]
  Ki: 2 nM

## NC(=O)c1cccc2[nH]cnc12
[1]
  Ki: 95 nM

## NC(=O)c1cccc2[nH]c(-c3cccc(O)c3)nc12
[1]
  Ki: 6.3 nM

## NC(=O)c1cccc2[nH]c(-c3ccc4c(c3)OCO4)nc12
[1]
  Ki: 5.9 nM

## NC(=O)c1cccc2[nH]c(-c3cccc(C(F)(F)F)c3)nc12
[1]
  Ki: 8 nM

## NC(=O)c1cccc2[nH]c(-c3cccc(CO)c3)nc12
[1]
  Ki: 6.8 nM

## NC(=O)c1cccc2[nH]c(-c3ccc(C(=O)O)cc3)nc12
[1]
  Ki: 290 nM

## CC[C@@]1(O)C(=O)OCc2c1cc1n(c2=O)Cc2cc3c(CN(C)C)c(O)ccc3nc2-1 [TOPOTECAN]
[2]
  IC50: 8700 nM
[10]
  IC50: 22600 nM
[4]
  PF50: 2.9
[5]
  IC50: 7800 nM
[6]
  PF50: 2.5
[7]
  IC50: 22000 nM

## Cc1nc2c(C(N)=O)cccc2[nH]1
[1]
  Ki: 99 nM

## NC(=O)c1cccc2[nH]c(-c3ccc(CO)cc3)nc12
[1]
  Ki: 1.6 nM

## NC(=O)c1cccc2nc(-c3ccc(N)cc3)[nH]c12
[1]
  Ki: 11 nM

## NC(=O)c1cccc2[nH]c(-c3ccccc3CO)nc12
[1]
  Ki: 10.6 nM

## NC(=O)c1cccc2[nH]c(-c3ccccc3Cl)nc12
[1]
  Ki: 9.4 nM

## CN(C)c1ccc(-c2nc3c(C(N)=O)cccc3[nH]2)cc1
[1]
  Ki: 5.8 nM

## NC(=O)c1cccc2[nH]c(-c3ccccc3C(F)(F)F)nc12
[1]
  Ki: 190 nM

## COc1cc(-c2nc3c(C(N)=O)cccc3[nH]2)cc(OC)c1OC
[1]
  Ki: 136 nM

## CC(C)[Si](OCc1ccc(-c2nc3c(C(N)=O)cccc3[nH]2)cc1)(C(C)C)C(C)C
[1]
  Ki: 85 nM

## CNC(=O)c1cccc2[nH]c(-c3ccc(OC)cc3)nc12
[8]
  Ki: Not Active

## NC(=O)c1cccc2[nH]c(-c3ccc(C(F)(F)F)cc3)nc12
[1]
  Ki: 1.2 nM

## COc1ccc(-c2nc3c(C(N)=O)cccc3[nH]2)cc1
[1]
  Ki: 6.8 nM

## NC(=O)c1cccc2[nH]c(-c3ccccc3F)nc12
[1]
  Ki: 9 nM

## NC(=O)c1cccc2nc(-c3ccc(O)cc3)[nH]c12
[1]
  Ki: 6 nM

## NC(=O)c1cccc2nc(-c3ccc(Cl)cc3)[nH]c12
[1]
  Ki: 3 nM

## COc1ccccc1-c1nc2c(C(N)=O)cccc2[nH]1
[1]
  Ki: 126 nM

## COc1ccc(-c2nc3c(C(N)=O)cccc3[nH]2)cc1OC
[1]
  Ki: 5.4 nM
